From ChEMBL document CHEMBL1157508, “Mollamides B and C, Cyclic hexapeptides from the indonesian tunicate Didemnum molle” (J Nat Prod, 2008)
Converted amounts (≈) assume the structure as drawn. The source made the active and inactive calls. The calls are words filed in the database; no cut-off is given here. Numbered stars: 1 amine (or outer) side, 2 acyl side, 3 side chain; on linkers, the order of the positions; unused ones are H or OH. Square brackets hold non-standard residues; d marks the D form. Peptide text beside a SMILES is read from it. * marks the point of attachment. X1 = CC(C)[C@H](N[*:1])C1=N[C@H](C(=O)[*:2])CS1; Allyl(1,1-Me2) = C=CC(C)(C)*

Experiments:
[1] = Cytotoxicity against human H125 cells assessed as zone differential value; assay type: functional
Procedure, shortened: (§1)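 In vitro disk diffusion assay measuring differential cell killing across nine cell types: leukemias (murine L1210, human CCRF-CEM), solid tumors (murine colon 38, human HCT-116, H125, MCF-7, LNCaP), and murine and human normal hematopoietic progenitor cells (CFU-GM). The read-out is the zone differential between solid tumor, leukemia and normal cell colonies.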

L1210 = assay: Cytotoxicity against mouse L1210 cells assessed as zone differential value; assay type: functional; procedure, shortened: as §1
Microglia = assay: Antiinflammatory activity against rat neonatal microglia; assay type: functional
HCT-116 = assay: Cytotoxicity against human HCT116 cells assessed as zone differential value; assay type: functional; procedure, shortened: as §1
[2] = Cytotoxicity against mouse Colon38 cells assessed as zone differential value; assay type: functional; procedure, shortened: as §1
[3] = target: T1, Prostaglandin G/H synthase 2 (Homo sapiens) (UniProt P35354); assay: Inhibition of COX2 in cell based assay
T1 sequence (whole entry): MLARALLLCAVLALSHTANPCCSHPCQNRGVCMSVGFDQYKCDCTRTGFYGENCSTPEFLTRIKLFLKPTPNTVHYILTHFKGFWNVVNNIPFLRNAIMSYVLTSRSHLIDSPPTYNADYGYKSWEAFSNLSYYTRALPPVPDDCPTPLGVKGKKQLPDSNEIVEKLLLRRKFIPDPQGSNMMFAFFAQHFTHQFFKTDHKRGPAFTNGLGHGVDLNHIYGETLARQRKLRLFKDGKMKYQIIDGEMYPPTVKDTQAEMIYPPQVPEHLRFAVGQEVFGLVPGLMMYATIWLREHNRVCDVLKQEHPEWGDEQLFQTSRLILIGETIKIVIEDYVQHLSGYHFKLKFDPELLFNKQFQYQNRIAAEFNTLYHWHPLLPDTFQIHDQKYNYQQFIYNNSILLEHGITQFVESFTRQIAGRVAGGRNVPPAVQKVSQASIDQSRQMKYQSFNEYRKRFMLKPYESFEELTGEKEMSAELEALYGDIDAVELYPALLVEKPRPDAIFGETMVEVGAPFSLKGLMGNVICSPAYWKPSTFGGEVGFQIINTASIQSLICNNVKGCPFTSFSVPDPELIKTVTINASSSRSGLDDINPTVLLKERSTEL

Pichia kudriavzevii = assay: Antimicrobial activity against Candida krusei; assay type: functional, organism-based
Candida albicans = assay: Antimicrobial activity against Candida albicans; assay type: functional, organism-based
Nakaseomyces glabratus = assay: Antimicrobial activity against Candida glabrata; assay type: functional, organism-based
[4] = test system: Human immunodeficiency virus 1; assay: Antiviral activity against HIV1 infected in human PBMC; assay type: functional, organism-based
[5] = test system: Mycobacterium intracellulare; assay: Antimicrobial activity against Mycobacterium intracellular; assay type: functional, organism-based
Staphylococcus aureus = assay: Antimicrobial activity against methicillin-resistant Staphylococcus aureus; assay type: functional, organism-based
Plasmodium falciparum [6] = assay: Antimalarial activity against Plasmodium falciparum W2; assay type: functional, organism-based
Plasmodium falciparum [7] = assay: Antimalarial activity against Plasmodium falciparum D6; assay type: functional, organism-based
Leishmania donovani = assay: Antileishmanial activity against Leishmania donovani; assay type: functional, organism-based
Cryptococcus neoformans = assay: Antimicrobial activity against Cryptococcus neoformans; assay type: functional, organism-based

Row | Structure (SMILES) | Activity [1] | Activity (L1210) | Activity (Microglia) | Activity (HCT-116) | Activity [2] | Activity [3] | Activity (Pichia kudriavzevii) | Activity (Candida albicans) | Activity (Nakaseomyces glabratus) | EC50 [4] [µM] | Activity [5] | Activity (Staphylococcus aureus) | IC50 (Plasmodium falciparum [6]) [µg/mL] | IC50 (Plasmodium falciparum [7]) [µg/mL] | IC50 (Leishmania donovani) [µg/mL] | IC90 (Leishmania donovani) [µg/mL] | Activity (Cryptococcus neoformans)
1 | C=CC(C)(C)OC[C@@H]1NC(=O)CNC(=O)[C@@H]2CCCN2C(=O)[C@H]([C@H](C)CC)NC(=O)c2csc(n2)[C@H](CC(C)C)NC1=O [MOLLAMIDE C] | 100 | 100 | inactive | 100 | 250 | inactive | – | – | – | – | – | – | – | – | – | – | –
2 | C=CC(C)(C)O[C@H](C)[C@@H]1NC(=O)[C@@H]2CCCN2C(=O)[C@H](Cc2ccccc2)NC(=O)[C@H](C(C)C)NC(=O)[C@@H]2CSC(=N2)[C@H](C(C)C)NC1=O [MOLLAMIDE B] (cyclo(FPT(Allyl(1,1-Me2))[X1]V)) | – | – | inactive | – | – | inactive | inactive | inactive | inactive | 48.7 | inactive | inactive | 2.1 (≈ 3.01 µM) | 2 (≈ 2.87 µM) | 18 (≈ 25.8 µM) | 35 (≈ 50.2 µM) | inactive
